Screening data: PubChem, The Scripps Research Institute Molecular Screening Center
A selection: hits, their analogues and other compounds. The true share with any hit is near 3.3%.
TDP2 inh: TDP2 (human) inhibition, absorbance primary screen; inhibition, % at 12.8 µM; O95551; 370,000 tested, 0.34% active; recombinant TDP2, T5PNP hydrolysis, p-nitrophenol absorbance 415 nm;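 active = inhibition above the mean of all tested compounds plus 3 SD, set per campaign, cut at about 25% in these data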;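 note: 0% = DMSO with enzyme and 100% = buffer with substrate but no TDP2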
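Assay system: Recombinant human TDP2 | Quantity: 120 nM TDP2 per well | Incubation: 2 h at 37 °C | Signal: Epi absorbance | Evaluation: Percent inhibition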
SIAE inh: human SIAE inhibition, primary screen | Q9HAT2 | SIAE FP-Rh probe binding, fluorescence polarization | inhibition, % at 9.66 µM | 370,000 tested, 0.69% active | AID 1053197;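 active = inhibition above a cutoff: mean of compounds within the control limits plus 3 SD of those, cut at about 17% in these data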;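 note: 0% = plate median of compound wells and 100% = probe without SIAE protein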
LEDGF integ inh: blocks HIV-1 LEDGF/p75-dependent DNA integration | TR-FRET IN-LEDGF/p75 DNA integration, Eu/Cy5 | inhibition, % at 3.7 µM | 370,000 tested, 0.64% active;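 active = inhibition above the screen-wide mean plus 3 SD, cut at about 13% in these data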;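 note: signal is the Cy5 over europium emission ratio at 671 and 618 nm; 0% = plate median of compound wells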
MBD2 inh: MBD2-methylated oligo binding inhibition; TR-FRET, MBD2 binding to methylated oligonucleotide; 370,000 tested, 0.31% active; inhibition, % at 4.4 µM; in the data active = inhibition above about 13%
PRMT1 FP inh: PRMT1 (human) inhibition, primary screen. 370,000 tested, 1.3% active. inhibition, % at 2.79 µM. AID 652257. recombinant PRMT1, activity-based probe fluorescence polarization;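 active = inhibition above about 21% made by adding two undisclosed values, limit read from the data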
UHRF1 MBD2 ctr: human UHRF1 methylated DNA binding inhibitors; AID 687016; 370,000 tested, 0.75% active; inhibition, % at 4.4 µM; UHRF1 binding to methylated oligo, TR-FRET; in the data active = inhibition above about 21%;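 note: UHRF1 SRA domain binding a hemimethylated CpG hairpin DNA probe; 0% = median of test compound wells and 100% = reference inhibitor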
Target sequence (Q96T88 whole entry, looked up, the tested form may be a part): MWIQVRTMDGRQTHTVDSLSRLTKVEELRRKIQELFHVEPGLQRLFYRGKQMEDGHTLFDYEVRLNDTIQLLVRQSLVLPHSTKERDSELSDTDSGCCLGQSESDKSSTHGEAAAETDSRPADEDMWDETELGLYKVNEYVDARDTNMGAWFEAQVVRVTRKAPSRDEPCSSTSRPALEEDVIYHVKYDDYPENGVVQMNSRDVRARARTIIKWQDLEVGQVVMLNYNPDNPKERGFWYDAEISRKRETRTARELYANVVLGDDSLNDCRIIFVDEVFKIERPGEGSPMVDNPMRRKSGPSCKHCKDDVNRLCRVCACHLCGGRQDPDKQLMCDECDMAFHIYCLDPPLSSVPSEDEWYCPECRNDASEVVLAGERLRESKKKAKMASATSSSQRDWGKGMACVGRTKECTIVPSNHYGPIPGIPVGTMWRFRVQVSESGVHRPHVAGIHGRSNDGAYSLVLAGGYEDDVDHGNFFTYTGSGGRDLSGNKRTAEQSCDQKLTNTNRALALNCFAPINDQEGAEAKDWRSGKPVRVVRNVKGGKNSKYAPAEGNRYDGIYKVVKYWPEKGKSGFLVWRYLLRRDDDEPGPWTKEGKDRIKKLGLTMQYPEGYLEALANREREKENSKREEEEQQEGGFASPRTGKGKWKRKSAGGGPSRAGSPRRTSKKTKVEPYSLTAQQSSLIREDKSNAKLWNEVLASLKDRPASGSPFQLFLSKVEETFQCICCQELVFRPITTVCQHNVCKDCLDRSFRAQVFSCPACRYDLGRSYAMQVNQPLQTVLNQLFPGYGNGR
PRMT1 confirm: confirmation of human PRMT1 inhibitors; recombinant His-PRMT1, activity-based probe fluorescence polarization; inhibition, % at 2.79 µM; 3,300 tested, 42% active; shares compounds with PRMT1 FP inh;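 active = mean inhibition across replicates above the hit cutoff derived for the earlier primary screen, cut at about 22% in these data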
Starred values were filed as active, the others as inactive.

SMILES	TDP2 inh	SIAE inh	LEDGF integ inh	MBD2 inh	PRMT1 FP inh	UHRF1 MBD2 ctr	others
CC(=O)N1CCN(C(=O)CSc2nc3cccnc3n2C)CC1	0	0	0	3	-1	-3
NC(=O)SCC(=O)Nc1ccc(Cl)cc1	-4	4	2	-5	65*	-5	PRMT1 confirm=88*
N#Cc1ccc(NCCCN2CCC(C(O)(c3ccccc3)c3ccccc3)CC2)cc1	1	2	2	-5	2	1
COc1ccc(/C=C/C(=O)NC2=NCCS2)c(OC)c1	-3	4	0	-7	-2	-3
COc1cc(C2C(C#N)=C(N)Oc3n[nH]c(C)c32)ccc1OC(=O)c1ccccc1 (stereo not given)	6	-6	3	-1	1	-8
CSc1nc(-c2ccco2)nn1S(=O)(=O)c1ccc(C)cc1	-13	4	6	0	7	-2
O=C(CSC1=Nc2ccccc2C2CC=NN12)Nc1ccc2c(c1)OCO2 (stereo not given)	-16	2	-6	-5	41*	1	PRMT1 confirm=28*
Oc1cc(O)c(CN2CCOCC2)cc1CN1CCOCC1	0	6	7	-1	29*	4	PRMT1 confirm=0
CCN(CC)C(=O)CC[C@@H]1CC[C@]2(CCCN(Cc3ccc(Cl)cc3)C2)O1	-4	-4	4	0	2	-1
CC(=O)c1cc(NC(=O)c2ccccc2)c(=O)oc1C	-26	0	4	4	20	-2
CCCN(CCC)S(=O)(=O)c1ccc(C(=O)NCc2n[nH]c(=S)n2-c2ccc(Cl)c(Cl)c2)cc1	-5	6	0	-2	29*	-1	PRMT1 confirm=14
NC(=O)SCC(=O)Nc1cccc(Cl)c1	-2	-3	2	-2	73*	-1	PRMT1 confirm=101*
COc1ccc(OC)c(NC(=O)C2(C)CCN2C(=O)CCC2CCCC2)c1 (stereo not given)	-4	10	0	-2	0	1
COc1ccc(CNC(=O)c2ccc3c(c2)N(C)CCS3)cc1	2	7	-7	-2	5	0
Nc1c(C(=O)Nc2ccc(Br)cc2)sc2nc(-c3ccco3)ccc12	1	16	15*	-1	45*	-4	PRMT1 confirm=21
CC(/C=C/c1ccc(C)o1)=C\C(=O)O	0	6	5	-2	30*	0	PRMT1 confirm=12
O=[N+]([O-])c1ccc(-c2csc3[n+]2CCS3)cc1	-3	0	2	-3	47*	0	PRMT1 confirm=3
Cc1cccn2c(=O)c3cc(C#N)c(=NC(=O)c4ccncc4)n(CCCOC(C)C)c3nc12	2	-1	-3	-2	26*	8	PRMT1 confirm=2
CC(C)(C)c1ccc(Oc2ccc(NC(=O)c3ccco3)cn2)cc1	0	-12	-1	2	29*	-1	PRMT1 confirm=3
Cc1ccc(NC(=O)CSC(N)=O)cc1Cl	-6	-14	-1	-1	28*	-1	PRMT1 confirm=89*
CCN(Cc1ccccc1)C(=O)c1cc(COc2c(F)cccc2F)on1	-11	-3	-5	1	3	4
Cc1ccc(Cn2cc(CN3[C@@H](CC(C)C)COc4cc(Br)ccc4S3(=O)=O)nn2)cc1	-5	-5	-2	-1	-1	4
CC1Sc2ccc(C(=O)NCc3ccccn3)cc2NC1=O (stereo not given)	-4	10	2	7	34*	1	PRMT1 confirm=8
CC(=O)Nc1ccc(S(=O)(=O)Nc2ccc(N3CCOCC3)cc2)cc1	9	6	-1	1	3	-1
O=S1(=O)CC2c3ccccc3CN2CN1CCc1ccccc1 (stereo not given)	-7	-3	-1	0	7	-2
SMILES	TDP2 inh	SIAE inh	LEDGF integ inh	MBD2 inh	PRMT1 FP inh	UHRF1 MBD2 ctr	others
Cc1cc(SCC(=O)NN)c2cc(Br)ccc2n1	-11	7	-2	3	64*	-4	PRMT1 confirm=60*
C=CCSc1nnc(N2C(=O)C(O)=C(C(=O)c3ccco3)C2c2ccccc2F)s1 (stereo not given)	5	-2	1	1	27*	0	PRMT1 confirm=10
COc1ccc(Br)cc1S(=O)(=O)NCc1ccccc1	6	-5	2	2	-3	-3
CCOC(=O)/C=C/S(=O)(=O)c1ccc(NC(C)=O)cc1	0	9	5	-4	44*	-2	PRMT1 confirm=35*
COCc1cccc(-c2csc(C(O)c3ccc(F)c(F)c3)n2)c1 (stereo not given)	-7	-4	-4	9	52*	7	PRMT1 confirm=-1
O=C(CCC(=O)N1CCOc2ccccc21)N1CCN(c2ccccc2)CC1	2	5	-3	-1	55*	-3	PRMT1 confirm=7
O=C(NC1CCCCN(Cc2cccc(Cl)c2)C1=O)c1ccc(F)cc1 (stereo not given)	-4	-3	-3	-1	-1	-2
CCCCOC(=O)c1ccc(NC(=O)Nc2ccc(OC)c(OC)c2)cc1	-11	20*	-2	-3	-3	0
O=C(Nc1ccc(C(=O)O)cc1)/C(=C\c1ccco1)NC(=O)c1ccccc1	-3	3	6	2	19	1
CCCC1CCC2(CC1)CCC2OC(=O)Nc1cccc(Cl)c1 (stereo not given)	10	5	0	2	-4	-3
CCOC(=O)[C@]12CCCC=C1N(Cc1ccc(OC)cc1)C(=O)[C@@H]2CC(=O)N1CCC(c2ccccc2)CC1	-1	-5	3	-1	2	4
O=C(/C=C/c1ccc([N+](=O)[O-])cc1)N(c1ccccn1)C1CCCCC1	-11	5	2	-8	28*	-1	PRMT1 confirm=20
CCOc1ccc(N2C(=O)CC(Sc3nc(C)cc(C)n3)C2=O)cc1 (stereo not given)	2	4	1	2	2	-3
CCCCC(=O)Nc1cccc(NC(=S)NC(=O)C(C)C)c1	2	10	0	2	-1	-1
Cc1cc(C)n(CCc2nc(-c3ccc(C)o3)cs2)n1	3	-4	0	3	68*	1	PRMT1 confirm=34*
